Reference: ChEMBL document CHEMBL1155278, “3,4-Diaryl-isoxazoles and -imidazoles as potent dual inhibitors of p38alpha mitogen activated protein kinase and casein kinase 1delta” (J Med Chem, 2009)

Legend:
[1] = Inhibition of PKA assessed as residual activity at 10 uM by Cherenkov counting relative to control in presence of 20 uM ATP
Method in brief: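 Single-concentration profiling at 10 μM in a 78-kinase panel. Kinase activity is expressed as a percentage of control assays run without compound.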

[2] = target: T1, Serine/threonine-protein kinase 3 (Homo sapiens) (UniProt Q13188); assay: Inhibition of MST2 assessed as residual activity at 10 uM by Cherenkov counting relative to control in presence of 20 uM ATP
T1 sequence (whole entry): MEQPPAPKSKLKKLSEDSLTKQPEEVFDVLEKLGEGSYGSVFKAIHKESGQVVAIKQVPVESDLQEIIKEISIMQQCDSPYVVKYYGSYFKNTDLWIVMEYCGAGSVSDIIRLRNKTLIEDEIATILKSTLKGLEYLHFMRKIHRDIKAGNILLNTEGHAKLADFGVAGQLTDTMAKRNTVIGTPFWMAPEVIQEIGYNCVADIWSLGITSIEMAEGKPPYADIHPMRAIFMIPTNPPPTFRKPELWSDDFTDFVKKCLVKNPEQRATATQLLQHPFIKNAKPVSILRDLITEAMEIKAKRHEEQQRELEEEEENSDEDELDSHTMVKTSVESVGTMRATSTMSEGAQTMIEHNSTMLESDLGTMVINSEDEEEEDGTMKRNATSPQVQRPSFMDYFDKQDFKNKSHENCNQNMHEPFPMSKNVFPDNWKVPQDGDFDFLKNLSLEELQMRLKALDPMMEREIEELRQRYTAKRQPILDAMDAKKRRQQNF

[3] = target: Insulin receptor (Homo sapiens) (UniProt P06213); assay: Inhibition of histidine-tagged IR assessed as residual activity at 0.1 uM by Cherenkov counting relative to control in presence of 20 uM ATP
Method in brief: (§1)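 Single-concentration screen at 0.1 μM in a 76-kinase panel. ATP for each kinase was set near its Km for ATP. Residual activity is given as a percentage of control assays without compound, mean of n = 3 ± SD.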

[4] = target: Casein kinase I isoform delta (Homo sapiens, UniProt P48730); assay: Inhibition of recombinant CK1delta kinase domain by Cherenkov counting
[5] = target: Mitogen-activated protein kinase 9 (Homo sapiens) (UniProt P45984); assay: Inhibition of JNK2 assessed as residual activity at 0.1 uM by Cherenkov counting relative to control in presence of 20 uM ATP
Method in brief: (§2)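 Single-concentration selectivity screen at 0.1 μM against a panel of 76 protein kinases. Each kinase was run at an ATP level approximating its Km for ATP. Output is mean residual activity as % of the control assay without compound, n = 3 ± SD.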

[6] = target: RAC-beta serine/threonine-protein kinase (Homo sapiens) (UniProt P31751); assay: Inhibition of PKBbeta assessed as residual activity at 0.1 uM by Cherenkov counting relative to control in presence of 50 uM ATP; method in brief: as §1
[7] = target: T2, Protein kinase C zeta type (Homo sapiens) (UniProt Q05513); assay: Inhibition of PKCzeta assessed as residual activity at 0.1 uM by Cherenkov counting relative to control in presence of 5 uM ATP; method in brief: as §1
T2 sequence (whole entry): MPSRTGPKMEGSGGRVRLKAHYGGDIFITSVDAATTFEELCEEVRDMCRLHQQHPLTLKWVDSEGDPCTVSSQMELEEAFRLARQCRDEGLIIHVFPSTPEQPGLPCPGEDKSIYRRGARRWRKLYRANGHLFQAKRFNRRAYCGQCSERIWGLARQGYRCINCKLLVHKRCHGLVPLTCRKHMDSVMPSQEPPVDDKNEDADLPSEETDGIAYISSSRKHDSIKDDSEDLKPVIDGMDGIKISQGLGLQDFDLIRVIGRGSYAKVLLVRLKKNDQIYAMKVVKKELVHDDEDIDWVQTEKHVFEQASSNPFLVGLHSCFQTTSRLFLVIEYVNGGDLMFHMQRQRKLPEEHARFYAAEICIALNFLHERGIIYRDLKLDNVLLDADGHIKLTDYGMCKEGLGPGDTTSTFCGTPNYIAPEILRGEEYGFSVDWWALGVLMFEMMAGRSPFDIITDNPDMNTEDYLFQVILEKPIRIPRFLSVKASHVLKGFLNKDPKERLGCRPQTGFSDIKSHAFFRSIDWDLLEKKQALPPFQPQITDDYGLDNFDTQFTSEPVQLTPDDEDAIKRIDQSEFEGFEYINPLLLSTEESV

[8] = target: Calcium/calmodulin-dependent protein kinase type 1 (Homo sapiens) (UniProt Q14012); assay: Inhibition of CAMK1 assessed as residual activity at 0.1 uM by Cherenkov counting relative to control in presence of 50 uM ATP
Method in brief: (§3)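 Single-concentration screen at 0.1 µM across a panel of 76 protein kinases. Each kinase was run at an ATP concentration approximating its ATP Km. Results are % mean residual activity versus control assays without compound (n = 3 ± SD).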

[9] = target: T3, Serine/threonine-protein kinase Chk1 (Homo sapiens) (UniProt O14757); assay: Inhibition of CHK1 assessed as residual activity at 0.1 uM by Cherenkov counting relative to control in presence of 20 uM ATP; method in brief: as §3
T3 sequence (whole entry): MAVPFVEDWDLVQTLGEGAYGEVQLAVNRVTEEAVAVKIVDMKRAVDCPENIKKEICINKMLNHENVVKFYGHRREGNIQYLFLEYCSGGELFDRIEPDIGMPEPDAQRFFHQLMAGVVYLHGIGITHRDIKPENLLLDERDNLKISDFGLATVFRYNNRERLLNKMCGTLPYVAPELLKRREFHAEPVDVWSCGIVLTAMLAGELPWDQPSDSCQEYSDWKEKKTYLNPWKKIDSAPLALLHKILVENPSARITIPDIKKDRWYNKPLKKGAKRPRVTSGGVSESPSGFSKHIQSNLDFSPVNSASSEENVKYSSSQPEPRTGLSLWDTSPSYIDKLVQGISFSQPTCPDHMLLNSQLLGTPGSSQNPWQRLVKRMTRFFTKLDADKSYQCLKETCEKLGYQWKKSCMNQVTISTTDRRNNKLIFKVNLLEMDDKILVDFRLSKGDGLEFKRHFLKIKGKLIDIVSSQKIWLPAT

[10] = Inhibition of CK2 assessed as residual activity at 0.1 uM by Cherenkov counting relative to control in presence of 5 uM ATP; method in brief: as §3
[11] = target: Serine/threonine-protein kinase PAK 6 (Homo sapiens) (UniProt Q9NQU5); assay: Inhibition of PAK6 assessed as residual activity at 0.1 uM by Cherenkov counting relative to control in presence of 20 uM ATP; method in brief: as §2
Serine/threonine-protein kinase PAK 6 (Homo sapiens), sequence (Q9NQU5 whole entry, looked up): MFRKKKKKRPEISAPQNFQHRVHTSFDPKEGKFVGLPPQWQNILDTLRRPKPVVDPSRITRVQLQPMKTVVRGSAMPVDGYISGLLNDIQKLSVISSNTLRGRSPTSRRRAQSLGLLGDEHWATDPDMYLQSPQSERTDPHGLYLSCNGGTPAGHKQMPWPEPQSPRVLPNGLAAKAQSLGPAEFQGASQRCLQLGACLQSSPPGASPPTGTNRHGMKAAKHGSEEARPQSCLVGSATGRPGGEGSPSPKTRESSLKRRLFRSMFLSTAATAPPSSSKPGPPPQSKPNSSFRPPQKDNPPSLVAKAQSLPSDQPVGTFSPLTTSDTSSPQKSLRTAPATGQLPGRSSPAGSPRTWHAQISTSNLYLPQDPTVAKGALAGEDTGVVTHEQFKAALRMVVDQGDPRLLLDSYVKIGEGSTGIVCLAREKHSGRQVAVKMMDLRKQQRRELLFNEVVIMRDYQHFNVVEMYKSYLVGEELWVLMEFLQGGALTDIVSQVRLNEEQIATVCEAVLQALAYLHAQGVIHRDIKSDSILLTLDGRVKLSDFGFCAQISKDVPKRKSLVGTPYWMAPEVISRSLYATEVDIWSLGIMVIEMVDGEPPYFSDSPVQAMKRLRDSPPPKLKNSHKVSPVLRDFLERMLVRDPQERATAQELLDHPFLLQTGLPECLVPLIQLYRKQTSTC

Insulin receptor (Homo sapiens), sequence (P06213 28-758 limits assumed): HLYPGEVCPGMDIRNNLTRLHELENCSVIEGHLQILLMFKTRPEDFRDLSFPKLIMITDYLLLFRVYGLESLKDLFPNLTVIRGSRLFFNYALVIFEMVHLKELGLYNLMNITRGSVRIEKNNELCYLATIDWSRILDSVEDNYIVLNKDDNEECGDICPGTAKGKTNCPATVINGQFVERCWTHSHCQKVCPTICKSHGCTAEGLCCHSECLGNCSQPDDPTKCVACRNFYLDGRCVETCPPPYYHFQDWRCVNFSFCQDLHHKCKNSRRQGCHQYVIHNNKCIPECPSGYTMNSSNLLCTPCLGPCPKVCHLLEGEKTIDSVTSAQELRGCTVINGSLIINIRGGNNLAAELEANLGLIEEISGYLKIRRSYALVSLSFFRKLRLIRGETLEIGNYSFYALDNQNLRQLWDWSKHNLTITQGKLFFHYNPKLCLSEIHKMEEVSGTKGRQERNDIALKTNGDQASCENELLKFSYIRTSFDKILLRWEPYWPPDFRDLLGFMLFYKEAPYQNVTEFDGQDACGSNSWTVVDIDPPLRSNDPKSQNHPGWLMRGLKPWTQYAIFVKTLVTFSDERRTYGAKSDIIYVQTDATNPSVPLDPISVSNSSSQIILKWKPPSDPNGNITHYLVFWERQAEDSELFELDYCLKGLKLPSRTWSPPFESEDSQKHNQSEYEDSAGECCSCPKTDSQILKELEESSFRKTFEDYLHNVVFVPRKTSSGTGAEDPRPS
Insulin receptor (Homo sapiens), sequence (P06213 763-1382 limits assumed): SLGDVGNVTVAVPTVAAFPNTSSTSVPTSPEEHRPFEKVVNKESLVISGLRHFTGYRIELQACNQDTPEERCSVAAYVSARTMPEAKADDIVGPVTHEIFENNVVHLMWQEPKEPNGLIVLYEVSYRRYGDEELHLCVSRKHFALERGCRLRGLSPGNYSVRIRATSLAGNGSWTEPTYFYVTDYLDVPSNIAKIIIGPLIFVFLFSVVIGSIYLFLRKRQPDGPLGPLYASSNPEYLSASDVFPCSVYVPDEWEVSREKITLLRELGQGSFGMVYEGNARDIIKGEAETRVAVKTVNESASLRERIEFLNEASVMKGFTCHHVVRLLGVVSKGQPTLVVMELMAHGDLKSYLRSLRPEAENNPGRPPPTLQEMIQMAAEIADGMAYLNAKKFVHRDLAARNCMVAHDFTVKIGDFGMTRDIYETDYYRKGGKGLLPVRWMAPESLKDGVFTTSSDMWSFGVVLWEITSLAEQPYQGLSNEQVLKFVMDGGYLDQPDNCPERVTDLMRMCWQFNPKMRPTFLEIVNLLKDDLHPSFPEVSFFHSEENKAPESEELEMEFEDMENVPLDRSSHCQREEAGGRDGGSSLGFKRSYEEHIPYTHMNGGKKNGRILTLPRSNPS
RAC-beta serine/threonine-protein kinase (Homo sapiens), sequence (P31751 whole entry): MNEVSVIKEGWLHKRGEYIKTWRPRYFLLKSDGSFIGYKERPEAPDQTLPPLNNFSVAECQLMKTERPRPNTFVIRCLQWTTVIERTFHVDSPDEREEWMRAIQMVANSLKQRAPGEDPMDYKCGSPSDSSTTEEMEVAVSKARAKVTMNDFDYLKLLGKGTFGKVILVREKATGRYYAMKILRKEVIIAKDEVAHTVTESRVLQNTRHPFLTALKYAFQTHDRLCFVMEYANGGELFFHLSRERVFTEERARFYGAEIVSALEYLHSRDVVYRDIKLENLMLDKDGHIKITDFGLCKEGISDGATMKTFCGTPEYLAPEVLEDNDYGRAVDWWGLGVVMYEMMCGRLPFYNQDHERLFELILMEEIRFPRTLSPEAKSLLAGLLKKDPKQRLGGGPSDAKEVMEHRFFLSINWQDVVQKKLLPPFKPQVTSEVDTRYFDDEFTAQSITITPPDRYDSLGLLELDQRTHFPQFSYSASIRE
Mitogen-activated protein kinase 9 (Homo sapiens), sequence (P45984 whole entry, looked up): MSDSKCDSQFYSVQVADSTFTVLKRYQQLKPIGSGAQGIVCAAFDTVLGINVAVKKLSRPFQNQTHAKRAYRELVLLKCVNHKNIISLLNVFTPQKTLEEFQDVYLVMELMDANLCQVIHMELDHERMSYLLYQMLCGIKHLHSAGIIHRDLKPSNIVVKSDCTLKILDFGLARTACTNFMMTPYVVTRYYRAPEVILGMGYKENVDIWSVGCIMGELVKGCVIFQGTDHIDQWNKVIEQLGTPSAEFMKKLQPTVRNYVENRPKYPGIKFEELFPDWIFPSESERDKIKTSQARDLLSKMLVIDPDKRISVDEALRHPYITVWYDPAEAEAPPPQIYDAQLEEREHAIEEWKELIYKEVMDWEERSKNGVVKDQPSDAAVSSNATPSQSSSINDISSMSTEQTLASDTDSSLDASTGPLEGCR
Calcium/calmodulin-dependent protein kinase type 1 (Homo sapiens), sequence (Q14012 whole entry, looked up): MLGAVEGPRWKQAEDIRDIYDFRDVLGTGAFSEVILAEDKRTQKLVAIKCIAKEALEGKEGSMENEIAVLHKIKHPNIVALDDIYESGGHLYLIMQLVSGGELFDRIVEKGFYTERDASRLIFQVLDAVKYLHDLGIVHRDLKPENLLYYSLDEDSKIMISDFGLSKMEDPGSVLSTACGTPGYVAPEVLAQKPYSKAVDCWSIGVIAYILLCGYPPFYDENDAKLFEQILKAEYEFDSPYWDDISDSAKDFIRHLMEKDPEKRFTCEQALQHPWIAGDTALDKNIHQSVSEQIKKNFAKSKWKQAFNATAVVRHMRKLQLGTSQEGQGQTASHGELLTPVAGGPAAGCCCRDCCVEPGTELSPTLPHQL
Casein kinase I isoform delta, sequence (P48730 whole entry, the tested form may be a part, canonical isoform): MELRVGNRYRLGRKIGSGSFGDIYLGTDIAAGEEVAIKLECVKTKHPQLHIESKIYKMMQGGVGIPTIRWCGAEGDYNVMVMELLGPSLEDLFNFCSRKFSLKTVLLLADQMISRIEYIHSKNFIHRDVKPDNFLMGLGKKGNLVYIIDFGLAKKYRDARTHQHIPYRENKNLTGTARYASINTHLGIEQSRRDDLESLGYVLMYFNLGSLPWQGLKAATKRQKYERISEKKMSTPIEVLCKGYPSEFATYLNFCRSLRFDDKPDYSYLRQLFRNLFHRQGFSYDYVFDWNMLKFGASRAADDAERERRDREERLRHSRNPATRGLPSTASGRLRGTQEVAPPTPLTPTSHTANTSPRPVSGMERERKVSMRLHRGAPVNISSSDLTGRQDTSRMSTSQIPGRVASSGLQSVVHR

SMILES	Activity [1] [%]	Activity [2] [%]	Activity [3] [%]	IC50 [4] [nM]	Activity [5] [%]	Activity [6] [%]	Activity [7] [%]	Activity [8] [%]	Activity [9] [%]	Activity [10] [%]	Activity [11] [%]
CC(C)c1onc(-c2ccc(F)cc2)c1-c1ccncc1	28	95	–	–	–	–	–	–	–	–	–
COc1ccc(/C=C/C(=O)Nc2cc(-c3[nH]c([S+](C)[O-])nc3-c3ccc(F)cc3)ccn2)c(OC)c1 (configuration not stated)	–	–	94	5	12	100	83	98	88	122	84
COc1ccc(/C=C/C(=O)Nc2cc(-c3[nH]c(SC)nc3-c3ccc(F)cc3)ccn2)c(OC)c1	–	–	94	4	31	98	79	92	80	115	76
CC(C)c1noc(-c2ccc(F)cc2)c1-c1ccncc1	90	95	–	–	–	–	–	–	–	–	–
